In general, T/C refers to the result in the treated group divided by that in the control group, in per cent. By IC50 is commonly meant the midpoint of a concentration-inhibition curve.

Here are results for six molecules from ChEMBL document CHEMBL1124172 (J Med Chem, 1988).

Converted amounts (≈) assume the structure as drawn. The source made the active and inactive calls. No cut-off for these calls is given here.

In data set [1] the test system is Mus musculus. Briefly: In vivo antitumor activity against P388 Lymphocytic Leukemia measured as Survivors on day 5 at 17.75 mg/kg; 5/6. The class given is functional.
In data set [2] the test system is Mus musculus. Briefly: In vivo antitumor activity against P388 Lymphocytic Leukemia measured as Survivors on day 5 at 35.5 mg/kg; 6/6. The class given is functional.
The test system of data set [3] is Mus musculus. The data set can be described thus: In vivo antitumor activity against P388 Lymphocytic Leukemia in mice at 35.5 mg/kg expressed as T/C value. It counts as functional.
The subject of data set [4] is Mus musculus. The data set can be described thus: In vivo antitumor activity against P388 Lymphocytic Leukemia measured as Survivors on day 5 at 71 mg/kg; 5/6. It counts as functional.
Data set [5] concerns Mus musculus. The data set can be described thus: In vivo antitumor activity against P388 Lymphocytic Leukemia in mice at 17.75 mg/kg expressed as T/C value. It counts as functional.
The test system of data set [6] is Mus musculus. The data set can be described thus: In vivo antitumor activity against P388 Lymphocytic Leukemia in mice at 71 mg/kg expressed as T/C value. It counts as functional.
Data set [7] has as its system Mus musculus. The data set can be described thus: In vivo antitumor activity against P388 Lymphocytic Leukemia in mice at 8.88 mg/kg expressed as T/C value. It counts as functional.
For data set [8], the system named is Mus musculus. The data set can be described thus: In vivo antitumor activity against P388 Lymphocytic Leukemia measured as Survivors on day 5 at 8.88 mg/kg; 6/6. It counts as functional.
The test system of another data set is A204. The data set can be described thus: In vitro cytotoxicity against human A204 Rhabdomyosarcoma cell line. It counts as functional, cell-based. The method, boiled down:
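A204 human rhabdomyosarcoma soft-agarose colony assay. 10^4 trypsin/EDTA-dissociated cells in 0.3% agarose over a 0.5% agarose base, in DMEM with 10% FCS, at 37 °C and 5% CO2. Compound was applied in an upper medium layer on day 1 for 24 h, then washed out. Colonies >60 µm were counted after 7–9 days by tetrazolium stain and image analysis. Quadruplicates with vehicle controls, at least four concentrations up to 100 or 1000 µg/mL. IC50 from a monoexponential least-squares fit over at least three preparations, mean ± SE.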

Data set [9] concerns Mus musculus. The data set can be described thus: In vivo antitumor activity against P388 Lymphocytic Leukemia measured as Survivors on day 5 at 23 mg/kg; 6/6. The class given is functional.
In data set [10] the test system is Mus musculus. Briefly: In vivo antitumor activity against P388 Lymphocytic Leukemia measured as Survivors on day 5 at 11.50 mg/kg; 6/6. It counts as functional. Conditions: dose 11.5 mg/kg.
The test system of data set [11] is Mus musculus. The data set can be described thus: In vivo antitumor activity against P388 Lymphocytic Leukemia in mice at 46 mg/kg expressed as T/C value. It counts as functional.
Data set [12] relates to Mus musculus. Briefly: In vivo antitumor activity against P388 Lymphocytic Leukemia measured as Survivors on day 5 at 92 mg/kg; 6/6. It counts as functional.
Data set [13] deals with Mus musculus. Briefly: In vivo antitumor activity against P388 Lymphocytic Leukemia in mice at 11.50 mg/kg expressed as T/C value. It counts as functional. Particulars: dose 11.5 mg/kg.
The subject of data set [14] is Mus musculus. Briefly: In vivo antitumor activity against P388 Lymphocytic Leukemia in mice at 23 mg/kg expressed as T/C value. It counts as functional.
Data set [15] has as its system Mus musculus. The data set can be described thus: In vivo antitumor activity against P388 Lymphocytic Leukemia measured as Survivors on day 5 at 46 mg/kg; 6/6. It counts as functional.
Data set [16] deals with Mus musculus. Briefly: In vivo antitumor activity against P388 Lymphocytic Leukemia in mice at 92 mg/kg expressed as T/C value. The class given is functional.
Data set [17] deals with Mus musculus. The data set can be described thus: Weight difference when tested in vivo for antitumor activity against P388 Lymphocytic Leukemia. It counts as functional.
The subject of data set [18] is Mus musculus. Briefly: In vivo antitumor activity against P388 Lymphocytic Leukemia measured as Survivors on day 5 at 1300 mg/kg; 0/6. The class given is functional.
Data set [19] deals with Mus musculus. The data set can be described thus: In vivo antitumor activity against P388 Lymphocytic Leukemia measured as Survivors on day 5 at 162.50 mg/kg; 6/6. Particulars: dose 162.5 mg/kg. It counts as functional.
For data set [20], the system named is Mus musculus. Briefly: In vivo antitumor activity against P388 Lymphocytic Leukemia measured as Survivors on day 5 at 325 mg/kg; 0/6. The class given is functional.
In data set [21] the test system is Mus musculus. Briefly: In vivo antitumor activity against P388 Lymphocytic Leukemia in mice at 325 mg/kg expressed as T/C value); Toxic. Set-up: dose 325 mg/kg. The class given is toxicity, organism-based.
In data set [22] the test system is Mus musculus. The data set can be described thus: In vivo antitumor activity against P388 Lymphocytic Leukemia in mice at 40.60 mg/kg expressed as T/C value (repeat). The class given is functional. Conditions: dose 40.6 mg/kg.
The test system of data set [23] is Mus musculus. Briefly: In vivo antitumor activity against P388 Lymphocytic Leukemia measured as survivors on day 5 at 81.25 mg/kg (repeat); 6/6. The class given is functional.
Data set [24] deals with Mus musculus. Briefly: In vivo antitumor activity against P388 Lymphocytic Leukemia measured as survivors on day 5 at 162.50 mg/kg (repeat); 6/6. The class given is functional. Conditions: dose 162.5 mg/kg.
The subject of data set [25] is Mus musculus. Briefly: In vivo antitumor activity against P388 Lymphocytic Leukemia measured as survivors on day 5 at 325 mg/kg (repeat); 0/6. It counts as functional.
Data set [26] relates to Mus musculus. The data set can be described thus: In vivo antitumor activity against P388 Lymphocytic Leukemia measured as survivors on day 5 at 40.60 mg/kg (repeat); 6/6. Particulars: dose 40.6 mg/kg. The class given is functional.
The subject of data set [27] is Mus musculus. The data set can be described thus: In vivo antitumor activity against P388 Lymphocytic Leukemia in mice at 1300 mg/kg expressed as T/C value; Toxic. It counts as toxicity, organism-based. Set-up: dose 1300 mg/kg.
Data set [28] deals with Mus musculus. Briefly: In vivo antitumor activity against P388 Lymphocytic Leukemia in mice at 162.50 mg/kg expressed as T/C value. The class given is functional. Conditions: dose 162.5 mg/kg.
In data set [29] the test system is Mus musculus. The data set can be described thus: In vivo antitumor activity against P388 Lymphocytic Leukemia in mice at 162.5 mg/kg expressed as T/C value(repeat). It counts as functional.
Data set [30] concerns Mus musculus. Briefly: In vivo antitumor activity against P388 Lymphocytic Leukemia measured as Survivors on day 5 at 650 mg/kg; 0/6. The class given is functional.
For data set [31], the system named is Mus musculus. Briefly: In vivo antitumor activity against P388 Lymphocytic Leukemia in mice at 650 mg/kg expressed as T/C value; Toxic. Also noted: dose 650 mg/kg. It counts as toxicity, organism-based.
For data set [32], the system named is Mus musculus. The data set can be described thus: In vivo antitumor activity against P388 Lymphocytic Leukemia in mice at 81.25 mg/kg expressed as T/C value (repeat). It counts as functional.
Another data set relates to P388. The data set can be described thus: Weight difference when tested in vivo for antitumor activity against P388 Lymphocytic Leukemia; weight difference expressed as (T-C). It counts as functional, Mus musculus.
Data set [33] deals with Mus musculus. The data set can be described thus: Weight difference when tested in vivo for antitumor activity against P388 Lymphocytic Leukemia; weight difference expressed as (T-C); Not active. The class given is functional, organism-based.
For data set [34], the system named is Mus musculus. Briefly: In vivo antitumor activity against P388 Lymphocytic Leukemia in mice expressed as T/C value; Toxic.

In the case of `CCC(O)(C(=O)OCC1=CC[N+]2([O-])CC[C@H](OC(=O)[C@@](O)(CC)c3ccccc3)[C@@H]12)c1ccccc1` (some centres undefined), the Survivors in the data set with Mus musculus [1] is given as 5; in the data set on Mus musculus [2] it was 6; in the data set on Mus musculus [4], 5; in the data set on Mus musculus [8], 6. Also, the T/C in the data set with Mus musculus [3] is 106%; in the data set on Mus musculus [5], 100%; in the data set with Mus musculus [6], 109%; in the data set on Mus musculus [7] it was 107%.
For `C[C@H]1C(=O)O[C@@H]2CC[N+]3([O-])CC=C(COC(=O)[C@](C)(O)[C@]1(C)O)[C@H]23` (some centres undefined) [MONOCROTALINE N-OXIDE], in the data set on A204, inhibition was half-maximal at 721 µg/mL (≈ 2110 µM) (IC50).
Still for that read-out and setting: next, `CC1C(=O)O[C@@H]2CCN3CC=C(COC(=O)C(C)(O)C1(C)O)[C@H]23` (some centres undefined): 316 µg/mL (≈ 971 µM).
Regarding `CC(C)C(O)(C(=O)O[C@@H]1CCN2CC[C@H](CO)[C@H]12)C(C)O` (some centres undefined), the Survivors with Mus musculus [9], in the data set on Mus musculus [10], with Mus musculus [12] and in the data set with Mus musculus [15] was 6 each time. The T/C was determined as 105% in the data set on Mus musculus [11], 111% in the data set on Mus musculus [13], 107% in the data set on Mus musculus [14] and 98% in the data set with Mus musculus [16]. Also, in the data set with Mus musculus [17], the Weight difference is listed as -1.2.
Molecule `CC(C)[C@](O)(C(=O)OCC1=CC[N+]2([O-])CC[C@@H](O)[C@@H]12)[C@H](C)O` (some centres undefined) [INDICINE N-OXIDE] had a concentration for half-maximal inhibition (IC50) in the data set on A204 of 125 µg/mL (≈ 396 µM).
As for `CC(C)C(O)(C(=O)OCC1CCN2CC[C@@H](O)[C@@H]12)C(C)O` (some centres undefined), the Survivors in the data set with Mus musculus [18] worked out at 0; in the data set on Mus musculus [19], 6; with Mus musculus [20], 0; with Mus musculus [23], 6; in the data set on Mus musculus [24], 6; in the data set with Mus musculus [25] it was 0. The Survivors in the data set with Mus musculus [26] was determined as 6; with Mus musculus [30], 0. In addition, the T/C entry with Mus musculus [21] is on record as “Toxic”; in the data set with Mus musculus [22], 96%; with Mus musculus [27] it was “Toxic”; in the data set on Mus musculus [28] it was 92%; in the data set with Mus musculus [29] it was 98%; in the data set on Mus musculus [31], “Toxic”. Further, the T/C in the data set on Mus musculus [32] is reported as 102%; in the data set on Mus musculus [34], “Toxic”. This molecule also displayed a Weight difference with P388 of 0.5. Also, the Weight difference result in the data set with Mus musculus [33] was “inactive”. The half-maximal inhibitory concentration (IC50) in the data set on A204 came to 400 µg/mL (≈ 1330 µM).
